In the library only some 2.2% were active in any assay of this set; here they are far more common.
NR2E3 ag-1 = NR2E3 agonists in two-hybrid cells, primary screen, cell-based, luminescence, CHO-S, Gal4-NCOR/VP16-NR2E3 | Photoreceptor-specific nuclear receptor (Homo sapiens), Q9Y5X4 | luciferase | inhibition of corepressor binding, % at 3.98 µM | hit rate 0.35% among 360,000 | AID 602229, 2012;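 active = inhibition above the mean of all tested compounds plus 3 SD, cut at about 70% in these data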;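 also: 0% = DMSO with NR2E3 transfected cells and 100% = cells lacking NR2E3 construct; higher means lower luciferase signal from less NR2E3 corepressor binding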
Target sequence (Q9Y5X4 whole entry, looked up, the tested form may be a part): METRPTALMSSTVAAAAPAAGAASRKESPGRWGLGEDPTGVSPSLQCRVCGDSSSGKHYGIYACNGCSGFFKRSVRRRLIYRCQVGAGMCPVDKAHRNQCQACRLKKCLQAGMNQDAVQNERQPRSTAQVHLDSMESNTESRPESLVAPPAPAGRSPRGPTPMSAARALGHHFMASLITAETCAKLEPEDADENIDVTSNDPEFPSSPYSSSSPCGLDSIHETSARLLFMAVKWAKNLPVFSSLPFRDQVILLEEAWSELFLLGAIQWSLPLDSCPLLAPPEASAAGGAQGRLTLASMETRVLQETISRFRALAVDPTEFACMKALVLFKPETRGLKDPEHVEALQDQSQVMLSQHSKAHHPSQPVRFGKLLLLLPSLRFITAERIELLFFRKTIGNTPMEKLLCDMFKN
GalR3 antag = GalR3 antagonists in HEK293 cells, primary screen, cell-based, fluorescence readout; Galanin receptor type 3 (Homo sapiens), O60755; AID 651719, 2012; inhibition, % at 3 µM; HEK293 GalR3-CNG cAMP membrane potential fluorescence; galR3 body fused to GalR1 C-terminus; hit rate 0.44% among 360,000;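 active = inhibition above the screen-wide average plus 3 SD, cut at about 13% in these data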;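 also: forskolin and galanin both at EC90 stimulate the cells; cAMP rise reported by CNG channel membrane potential dye signal; 0% = forskolin plus galanin with DMSO and 100% = forskolin alone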
SMARCA2 act = SMARCA2 (BRM) function activators, primary screen, cell-based, luminescence, high throughput | MG213 cells, MMTV-luciferase reporter, dexamethasone, overnight | activation, % at 9.1 µM | hit rate 1% among 370,000; in the data active = activation above about 7.8%;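 also: 0% = vehicle wells and 100% = reference activator wells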
NR2E3 ag-2 = inhibitors of NR2E3-RetCOR corepressor binding, primary screen, NR2E3 agonist project, biochemical, TR-FRET, GST-NR2E3, biotin-RetCOR; Photoreceptor-specific nuclear receptor (Homo sapiens), Q9Y5X4; 1536-well; inhibition of corepressor binding, % at 4.78 µM; hit rate 0.12% among 320,000; AID 2300, 2010;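 active = percent inhibition above the cutoff of mean plus 3 SD of all tested compounds, set per screening campaign, cut at about 20% in these data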;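 also: 0% = DMSO wells and 100% = biotin wells as full block of FRET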
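Test system: GST-NR2E3 and biotin-RetCOR proteins | Quantity: 1.35 nM GST-tagged NR2E3 final | Medium: Tris pH 7.5 | Also added: 7 nM biotin-RetCOR | Dosing: Compound at 4.8 µM, single dose | Timing: 5 h at 4 °C | Detection: Time-resolved FRET | Read-out basis: Percent inhibition | Benchmarks: Biotin wells as high control, 0.6% DMSO wells as low control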
COUP-TFII inh = NR2F2 transcriptional activity inhibitors, primary screen, cell-based, luciferase reporter, HEK293T, luminescence | HEK293T NGFI-A luciferase reporter | inhibition, % at 8.6 µM | hit rate 0.7% among 370,000 | AID 686940, 2013;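 active = inhibition above a per-plate cutoff, mean inhibition of test wells between control levels plus 3 SD, cut at about 38% in these data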;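 also: cells cotransfected with COUP-TFII expression vector driving the NGFI-A reporter; 0% = median of COUP-TF2 test wells and 100% = reporter-only cells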
GalR3 antag conf = GalR3 antagonist hit confirmation, cell-based, fluorescence, triplicate | shares compounds with GalR3 antag | HEK293 GalR3 CNG cAMP biosensor, membrane potential fluorescence; galR3 fused to GalR1 carboxy tail; challenged with forskolin and galanin at EC90 | inhibition, % at 3 µM | hit rate 59% among 1,600 | AID 652245, 2013;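 active = inhibition above the primary screen's cutoff, the mean inhibition of all screened compounds plus 3 SD, cut at about 13% in these data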;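 also: 0% = forskolin plus galanin and 100% = forskolin alone with DMSO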
CNG parental = nonspecific cAMP agonists in parental HEK-CNG cells, counter-screen for GalR3 antagonist project, cell-based, fluorescence, high throughput | shares compounds with GalR3 antag | HEK293-CNG parental cells, cAMP membrane potential fluorescence; normalised: DMSO wells 0%, forskolin wells 100% | activation, % at 3 µM | hit rate 10% among 1,600; in the data active = activation above about 1.3%
An asterisk follows results filed as active; / = not tested or not shown.

SMILES | NR2E3 ag-1 | GalR3 antag | SMARCA2 act | NR2E3 ag-2 | COUP-TFII inh | GalR3 antag conf | CNG parental
O=C1CCC[C@H]2C[C@H](NCc3ccc(Cl)cc3)CC[C@]23CCCN13 | / | / | / | / | 14 | / | /
CC(Sc1nnc(NC2CC2)s1)C(=O)Nc1ccc(N2CCOCC2)cc1 (centres undefined) | 25 | 2 | -2 | / | -12 | / | /
C=CCN(CC=C)C(=O)COC(=O)c1ccc(Sc2ncn[nH]2)c([N+](=O)[O-])c1 | -23 | 13* | -1 | 0 | 1 | 5 | 0
CCOc1ccc(S(=O)(=O)Nc2nc3ccccc3nc2N2CCN(C)CC2)cc1 | -48 | 20* | 2 | 1 | -12 | 17* | 0
CCCOc1cccc(C(=O)Nc2cccc3ncccc23)c1 | 1 | -4 | 2 | 2 | 11 | / | /
CC(C)CN1C(=O)[C@@]2(CC(=O)N(C)C2c2ccccc2)c2cc(-n3cc(CCc4ccccc4)nn3)ccc21 (some centres undefined) | / | / | -5 | / | -34 | / | /
COc1ccc(C2C(C(=O)Nc3ccc(F)cc3)CCC(=O)N2c2ccc(OC)cc2)cc1 (centres undefined) | / | / | -2 | / | -7 | / | /
CC(C)Oc1ccc(F)cc1-c1cc(C(=O)NCc2cccs2)[nH]n1 | -18 | 23* | 0 | / | -61 | 0 | 1
CCCCOc1ccc([N+](=O)[O-])cc1C(=O)O | 13 | 17* | -5 | 2 | 21 | 2 | 0
CN(C)S(=O)(=O)c1ccc(C(=O)Nc2nc(-c3cc4ccccc4o3)cs2)cc1 | 28 | 93* | -6 | 3 | 35 | 103* | -1
O=C(/C=C/c1cccc([N+](=O)[O-])c1)Nn1c(-c2ccccc2F)nc2ccccc2c1=O | -14 | 61* | -2 | -2 | 16 | 65* | 0
Cc1ccc(Sc2sc(=O)n(C)c2S(=O)(=O)c2ccc(C)cc2)cc1 | 15 | 20* | -4 | -1 | 6 | 2 | 0
Cc1cccc(C)c1NC(=O)COC(=O)c1c2c(nc3ccccc13)/C(=C\c1ccc3c(c1)OCO3)CCC2 | -32 | / | 1 | -1 | 19 | -3 | 0
N#Cc1ccccc1S(=O)(=O)NC(=O)[C@H]1O[C@@H](n2cnc3c(N)ncnc32)[C@H](O)[C@@H]1O | 5 | 21* | 1 | / | 6 | 45* | 1.4*
CC(C)n1c(=S)[nH]c2scc(-c3cccs3)c2c1=O | 19 | 13* | -3 | 0 | -18 | 2 | 0
C=CCOc1c(Br)cc(/C=N/NC(N)=O)cc1OC | 7 | 13* | -3 | -3 | 11 | 7 | 0
CCCCN=C(N)NC(=O)OCc1ccccc1 | / | / | -1 | / | -29 | / | /
O=C(Nc1ccccc1)c1ccc2snnc2c1 | -21 | -7 | 0 | 1 | -21 | / | /
CC[C@H]1OC(=O)[C@H](C)[C@@H](O[C@H]2C[C@@](C)(OC)[C@@H](O)[C@H](C)O2)C(C)[C@@H](O[C@@H]2O[C@H](C)C[C@H](N(C)C)[C@H]2O)[C@](C)(O)C[C@@H](C)CN(C)[C@H](C)[C@@H](O)[C@]1(C)O (some centres undefined) | / | / | -7 | / | -3 | / | /
CC(C)CC(c1nnnn1C(C)C)N1CCN(c2ccccc2)CC1 (centres undefined) | 4 | / | -2 | 2 | -13 | -5 | 6.9*
COC(=O)[C@H]1C[C@@]2(c3ccccc3)c3ccccc3N[C@H]2N1 | / | / | -3 | / | 2 | / | /
CCOC(=O)CNC(=O)CSc1nnc(-c2ccc(C(C)(C)C)cc2)n1-c1ccc(Cl)cc1 | / | / | 1 | / | 13 | / | /
C(=Cc1nc2ccccc2o1)c1ccc2c(c1)OCO2 | -102 | -7 | 5 | / | -24 | / | /
O=C(/C=C\Nc1ccccn1)c1ccccc1 | -191 | -3 | 5 | 1 | -22 | / | /

Source: PubChem (The Scripps Research Institute Molecular Screening Center)
